Several values for one entry are separate records, joined by “and”; a condition that tells them apart may be missing. Equal entries are not always repeated.
Tests used:
[1] = Weight gains, feed and water consumption of gavaged rats; format: in vivo, rat; conditions: for Total feed consumption (g ± SEM) / Total water consumption (g ± SEM): 1000 mg/kg BW/day
Procedure, shortened: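 Rats were housed singly at 18–26 °C, 40–70% RH and 12 h light/dark, with feed and water ad libitum. They were gavaged for 10 days from GD10 with vehicle (1% CMC-Na) or 1000 mg/kg BW/day test compound. Fluid intake was measured every 3 days and feed every 7 days. For dams, adjusted gain = GD20 body weight minus gravid uterus weight and GD10 weight.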

[2] = Body weight and organ weights standardized to body weight; format: in vivo, rat; conditions: for GD20 Body weight (g ± SEM) / Heart weight standardized to body weight (% ± SEM) / Left kidney weight standardized to body weight (% ± SEM) / Liver weight standardized to body weight (% ± SEM) / Right kidney weight standardized to body weight (% ± SEM) / Spleen weight standardized to body weight (% ± SEM) / Paired kidney weight standardized to body weight (% ± SEM): 1000 mg/kg BW/day; for Paired kidney weight standardized to body weight (% ± SEM): group mean, 1000 mg/kg/day
pregnant rats = test: Reproductive indices at necropsy; format: in vivo, rat
Procedure, shortened: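 Time-pregnant rats were gavaged daily for 10 days from GD10 with 1% CMC-Na or 1000 mg/kg BW/day test compound. At necropsy the gravid uterus was removed whole and weighed, and corpora lutea, implants, and early and late deaths were recorded. Groups were compared against both control and the other triazine group.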

fetuses = test: Fetal data; format: in vivo, rat; conditions: dams, 1000 mg/kg BW/day, GD20
Procedure, shortened: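 Dams were dosed by gavage (1000 mg/kg BW/day or 1% CMC-Na vehicle) for 10 days from GD10. At GD20 necropsy, the gravid uterus was removed whole and weighed. Each viable fetus was recorded for uterine position, sex, weight, crown-rump length and external abnormalities. Runts were defined as below 70% of the control litter average weight by gender.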

kidney = test: Kidney wet-mount analysis for renal crystals; format: in vivo, rat; conditions: pregnant and non-pregnant combined, wet-mount
Procedure, shortened: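 After 10 days of gavage at 1000 mg/kg BW/day, a thin fresh renal slice spanning cortex and medulla was weighed. It was compressed between two slides with a coverslip and examined fresh by light microscopy. Crystals were ranked on a subjective 0–5 scale; some views used polarised light.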

[3] = Serum chemistry, renal function; format: in vivo, rat; conditions: for Blood urea nitrogen (mean ± SEM) / Creatinine (mean ± SEM) / Uric acid (mean ± SEM): serum
Procedure, shortened: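 Serum was taken from pregnant and non-pregnant rats after 10 days of gavage with vehicle or 1000 mg/kg BW/day test compound. Samples were brought to room temperature. BUN, creatinine and uric acid were measured on a benchtop veterinary chemistry analyser. Results were compared with control and the other treated group.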

[4] = Serum triazine analysis by LC-MS/MS; format: in vivo; conditions: pregnant female rats, individual rat; label = dose group; LOD 0.4 μg/mL
Procedure, shortened: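 Serum was collected from each rat after 10 daily gavages of 1000 mg/kg BW/day test compound or vehicle. Melamine and cyanuric acid were quantified by a previously published LC-MS/MS method, validated with pre-spiked serum samples at several fortification levels. Natural-log serum concentrations were compared between pregnant and non-pregnant rats by two-sided t-test (p ≤ 0.05).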

[5] = Amniotic fluid triazine analysis by LC-MS/MS; format: in vivo, rat; conditions: pregnant female rats, pooled by dam; label = dose group; LOD 0.4 μg/mL
Procedure, shortened: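 Amniotic fluid came from GD20 dams gavaged for 10 days with vehicle or 1000 mg/kg BW/day test compound. Melamine and cyanuric acid were measured by a previously published LC-MS/MS method, validated with pre-spiked amniotic fluid. Serum-to-amniotic fluid Pearson correlations were run only on rats with both samples (p ≤ 0.05).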

[6] = Formalin, ethanol and freezing effects on renal crystals; parameters: species or system rat
Procedure, shortened: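 Fresh kidney wet-mounts with crystal rank 4–5 were flooded with 10% neutral buffered formalin and photographed repeatedly. Times were 0, 1, 2, 3 and 24 h for melamine-exposed kidney and 0, 10, 20, 30 min and 1 h for cyanuric acid-exposed kidney. Sections in 100% ethanol were checked daily for up to 6 days. Frozen tissue, either freeze–thawed or held at −70 °C, was cut into 6 μm cryosections, unstained or unfixed H&E.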

kidney and bladder = test: Histopathology of kidney and bladder; format: in vivo, rat
rats = test: Clinical observations and survival; format: in vivo, rat; conditions: pregnant and non-pregnant rats; 1000 mg/kg BW/day
Procedure, shortened: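 Female rats, time-pregnant or non-pregnant, were weight-stratified and randomised from GD10. They were gavaged each morning for 10 days with 1% CMC-Na vehicle or 1000 mg/kg BW/day test compound at 1 mL/100 g (n = 11/group; pregnant high-triazine group n = 13). Observations were made at least twice on day 1, then at least daily, covering skin, fur, eyes, mucosa, autonomic/CNS signs and behaviour. Animals removed early were counted as deaths.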

[7] = oral, female rats; ref Jacob et al., 2012; cited from earlier work
[8] = dams, 1000 mg/kg BW/day, necropsy GD20
[9] = not pregnant rats, 1000 mg/kg BW/day
[10] = pregnant and non-pregnant pooled
[11] = pregnant rats, 1000 mg/kg BW/day

With `Oc1nc(O)nc(O)n1` [CYA, cyanuric acid] the “Total feed consumption (g ± SEM)” value ([1]; not pregnant rats) was 158.6 ± 8.8 g, the “Total water consumption (g ± SEM)” value ([1]; not pregnant rats) was 264 ± 21.2 g and the “Total bw gain (g ± SEM)” value ([1]; not pregnant rats, 1000 mg/kg BW/day gavage 10 days, brackets indicate negative) was 16.0 ± 4.1 g. For the same compound, the “Total feed consumption (g ± SEM)” value ([1]; pregnant rats) was 220.1 ± 5.4 g, the “Total water consumption (g ± SEM)” value ([1]; pregnant rats) was 353.6 ± 17.5 g and the “Total bw gain (g ± SEM)” value ([1]; pregnant rats, 1000 mg/kg BW/day gavage GD10-20) was 94.2 ± 3.3 g. The “GD20 Body weight (g ± SEM)” value ([2]; not pregnant rats) was 234.3 ± 4.5 g, the “Heart weight standardized to body weight (% ± SEM)” value ([2]; not pregnant rats) was 0.38 ± 0.01% and the “Left kidney weight standardized to body weight (% ± SEM)” value ([2]; not pregnant rats) was 0.43 ± 0.02%. The “Liver weight standardized to body weight (% ± SEM)” value ([2]; not pregnant rats) was 3.48 ± 0.07 %, the “Right kidney weight standardized to body weight (% ± SEM)” value ([2]; not pregnant rats) was 0.45 ± 0.03% and the “Spleen weight standardized to body weight (% ± SEM)” value ([2]; not pregnant rats) was 0.23 ± 0.02%. For the same compound, the “Paired kidney weight standardized to body weight (% ± SEM)” value ([2]; not pregnant rats) was 0.88% and 0.88 ± 0.05%, the “GD20 Body weight (g ± SEM)” value ([2]; pregnant rats) was 351.3 ± 6.1 g and the “Heart weight standardized to body weight (% ± SEM)” value ([2]; pregnant rats) was 0.30 ± 0.01%. The “Left kidney weight standardized to body weight (% ± SEM)” value ([2]; pregnant rats) was 0.28 ± 0.02%, the “Liver weight standardized to body weight (% ± SEM)” value ([2]; pregnant rats) was 3.58 ± 0.09% and the “Right kidney weight standardized to body weight (% ± SEM)” value ([2]; pregnant rats) was 0.30 ± 0.01%. For the same compound, the “Spleen weight standardized to body weight (% ± SEM)” value ([2]; pregnant rats) was 0.17 ± 0.01%, the “Paired kidney weight standardized to body weight (% ± SEM)” value ([2]; pregnant rats) was 0.58% and 0.58 ± 0.03% and the “Standardized paired kidney weight of individual rats with renal crystals” value ([2]; two non-pregnant rats with crystals, both the same value) was 1.22%. For the same compound, the “Standardized paired kidney weight of individual rats with renal crystals” value ([2]; two pregnant rats with crystals) was 0.74% and 0.77%, the “Effect on reproductive indices compared with controls” value (pregnant rats; 1000 mg/kg BW/day) was “did not appear to have an effect” and the “No. corpea lutea (mean ± SEM)” value (pregnant rats; dams, 1000 mg/kg BW/day gavage GD10-20, necropsy GD20) was 15.1 ± 0.5. For the same compound, the “Early and late deaths (mean% of implants ± SEM)” value (pregnant rats; [8]) was 3.4 ± 1.6 % of implants, the “Early deaths (mean% of implants ± SEM)” value (pregnant rats; [8]) was 1.3 ± 0.9 % of implants and the “Implant efficiency (mean% ± SEM)” value (pregnant rats; [8]) was 90.7 ± 3.0%. For the same compound, the “Late deaths (mean% of implants ± SEM)” value (pregnant rats; [8]) was 2.0 ± 1.6 % of implants, the “No. fetuses alive (mean ± SEM)” value (pregnant rats; [8]) was 13.2 ± 0.6 and the “No. implants (mean ± SEM)” value (pregnant rats; [8]) was 13.6 ± 0.5. For the same compound, the “Percent alive both genders (mean% ± SEM)” value (pregnant rats; [8]) was 96.7 ± 1.6%, the “Percent live females (mean% ± SEM)” value (pregnant rats; [8]) was 40.7 ± 3.8% and the “Average crown rump length (mean cm ± SEM)” value (fetuses) was 4.10 ± 0.02 cm. For the same compound, the “Average fetal body weight (g ± SEM)” value (fetuses) was 4.06 ± 0.05 g, the “Litter size (mean ± SEM)” value (fetuses) was 13.2 ± 0.6 and the “Treated rats that developed renal crystals (percent)” value (kidney; MEL n = 24, CYA n = 22) was 18%. The “Number of treated rats that developed renal crystals” value (kidney; MEL of 24, CYA of 22) was 4, the “Effect on uric acid serum levels versus control rats” value ([3]; 1000 mg/kg BW/day) was “did not appear to have an effect” and the “Mean BUN of treated rats with renal crystals” value ([3]; 4 rats (2 pregnant and 2 non-pregnant)) was 31 mg/dL. The “Blood urea nitrogen (mean ± SEM)” value [3, 9] was 17.82 ± 2.33 mg/dL, the “Creatinine (mean ± SEM)” value [3, 9] was 0.59 ± 0.07 mg/dL and the “Uric acid (mean ± SEM)” value [3, 9] was 5.26 ± 0.27^& mg/dL. The “Mean BUN of the other treated rats (without crystals)” value [3, 10] was 15 mg/dL, the “Mean creatinine of treated rats with crystals” value [3, 10] was 1.1 mg/dL and the “Mean creatinine of treated rats without crystals” value [3, 10] was 0.5 mg/dL. For the same compound, the “Blood urea nitrogen (mean ± SEM)” value [3, 11] was 17.45 ± 2.26 mg/dL, the “Creatinine (mean ± SEM)” value [3, 11] was 0.59 ± 0.07 mg/dL and the “Uric acid (mean ± SEM)” value [3, 11] was 3.37 ± 0.28 mg/dL. The “MEL concentration, Serum” value [4] was “<LOD”, the “MEL concentration, Amniotic Fluid” value [5] was “<LOD” and the “Stability of crystals to freeze–thaw cycles” value ([6]; frozen kidney tissue, CYA stable if held at −70 °C) was “dissolved”. For the same compound, the “Time at which almost all crystals were gone in formalin” value ([6]; kidney wet-mount sections) was 30 min, the “Number of rats with epithelial necrosis in the bladder” value (kidney and bladder; MEL: pregnant rats, minimal to marked, CYA: 1 pregnant, 2 non-pregnant, mild) was “Three” and the “Number of rats with tubular dilation and necrosis” value (kidney and bladder; kidney, H&E, of 22 treated rats) was 5. For the same compound, the “Maternal health during 10 day dosing period” value (rats) was “no treatment related health effects”, the “Area under the curve (AUC)” value [7] was 1375 ng·h/mL and the Half-life [7] was 59.4 min.
